Reference: ChEMBL document CHEMBL1155297, “Synthesis, antimicrobial and antioxidant activities of substituted pyrazoles, isoxazoles, pyrimidine and thioxopyrimidine derivatives” (2009)
Values after ≈ are worked out from the molar mass of the structure shown.

System: Proteus vulgaris
Test: Antibacterial activity against Proteus vulgaris NCIM 2027 after 24 hrs by microdilution susceptibility method
Format: functional
Settings: NCIM 2027, 24 h
Procedure, shortened: (§1)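 MIC by microdilution susceptibility; compounds in DMSO, bacterial suspensions inoculated into wells. Incubation was at 36 °C for 24 h. MIC is the lowest compound concentration showing no turbidity. Chloramphenicol served as reference antibacterial.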

First: NC1=NN=C(N)C1C(CC(=O)c1ccc(Cl)cc1)C(=O)c1ccc(Cl)cc1 (stereo unspecified)
Second: NC1=NN=C(N)C1C(CS(=O)(=O)c1ccc(Cl)cc1)S(=O)(=O)c1ccc(Cl)cc1 (stereo unspecified)
The MIC of the first is 2-fold higher: 100 µg/mL (≈ 248 µM) for the first, 50 µg/mL (≈ 105 µM) for the second.

System: not listed separately
Test: Antioxidant activity assessed as nitric oxide production at 100 uM after 120 mins by Griess reagent method
Format: functional
Settings: not given
Procedure, shortened: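 Nitric oxide assay with Griess read-out. At intervals, 0.5 ml of incubation solution was mixed with 0.5 ml Griess reagent (1% sulfanilamide, 0.1% N-naphthylethylenediamine dihydrochloride, 2% o-phosphoric acid in water). The control received an equal amount of solvent and was handled identically.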

Going from `NC1=NN=C(N)C1C(CC(=O)c1ccc(Cl)cc1)C(=O)c1ccc(Cl)cc1` (stereo unspecified) to `NC1=NN=C(N)C1C(CS(=O)(=O)c1ccc(Cl)cc1)S(=O)(=O)c1ccc(Cl)cc1` (stereo unspecified), the inhibition rises from 90.7% to 92.4%.

System: Proteus vulgaris
Test: Antibacterial activity against Proteus vulgaris NCIM 2027 at 200 ug/disk after 24 hrs by agar disk diffusion method
Format: functional
Settings: NCIM 2027, 24 h, read-out: IZ
Procedure, shortened: (§2)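 Agar disc diffusion on nutrient agar plates pre-inoculated with each bacterium. Sterile 6 mm filter-paper discs were moistened with compound in DMSO at the stated per-disc amount. Plates were incubated at 37 °C, and the growth-inhibition zone diameter was read after 24 h. Each determination was run in triplicate, and the mean of three independent readings is reported.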

Compared with `NC1=NN=C(N)C1C(CC(=O)c1ccc(Cl)cc1)C(=O)c1ccc(Cl)cc1` (stereo unspecified), `NC1=NN=C(N)C1C(CS(=O)(=O)c1ccc(Cl)cc1)S(=O)(=O)c1ccc(Cl)cc1` (stereo unspecified) is higher in zone of inhibition at 200 µg/disc: 28 mm for the first, 33 mm for the second.

System: Staphylococcus aureus
Test: Antibacterial activity against Staphylococcus aureus NCIM 5021 at 200 ug/disk after 24 hrs by agar disk diffusion method
Format: functional
Settings: NCIM 5021, 24 h, read-out: IZ
Procedure, shortened: as §2

Compared with `NC1=NN=C(N)C1C(CC(=O)c1ccc(Cl)cc1)C(=O)c1ccc(Cl)cc1` (stereo unspecified), `NC1=NN=C(N)C1C(CS(=O)(=O)c1ccc(Cl)cc1)S(=O)(=O)c1ccc(Cl)cc1` (stereo unspecified) is higher in zone of inhibition at 200 µg/disc: 33 mm for the first, 36 mm for the second.

System: Aspergillus niger
Test: Antifungal activity against Aspergillus niger NCIM 596 after 48 hrs by microdilution susceptibility method
Format: functional
Settings: NCIM 596, 48 h
Procedure, shortened: (§3)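 Broth microdilution MIC; fungal suspensions were inoculated into wells containing compound dissolved in DMSO. Incubation was at 36 °C for 48 h. MIC was recorded as the lowest concentration with no turbidity. Ketoconazole was the reference antifungal.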

Going from `NC1=NN=C(N)C1C(CC(=O)c1ccc(Cl)cc1)C(=O)c1ccc(Cl)cc1` (stereo unspecified) to `NC1=NN=C(N)C1C(CS(=O)(=O)c1ccc(Cl)cc1)S(=O)(=O)c1ccc(Cl)cc1` (stereo unspecified), the MIC falls from 200 µg/mL (≈ 496 µM) to 100 µg/mL (≈ 210 µM) (2-fold).

System: Curvularia lunata
Test: Antifungal activity against Curvularia lunata NCIM 716 at 100 ug/disk after 48 hrs by agar disk diffusion method
Format: functional
Settings: NCIM 716, 48 h, read-out: IZ
Procedure, shortened: (§4)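 Fungal disc diffusion on nutrient agar plates pre-inoculated with each fungus. 6 mm sterile paper discs carried the compound in DMSO at the stated amount per disc. Plates were held at 37 °C, and inhibition-zone diameter was measured after 48 h. Values are the mean of three independent triplicate readings.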

`NC1=NN=C(N)C1C(CC(=O)c1ccc(Cl)cc1)C(=O)c1ccc(Cl)cc1` (stereo unspecified) and `NC1=NN=C(N)C1C(CS(=O)(=O)c1ccc(Cl)cc1)S(=O)(=O)c1ccc(Cl)cc1` (stereo unspecified) are the same in zone of inhibition at 100 µg/disc: 34 mm for the first, 34 mm for the second.

System: Aspergillus niger
Test: Antifungal activity against Aspergillus niger NCIM 596 at 200 ug/disk after 48 hrs by agar disk diffusion method
Format: functional
Settings: NCIM 596, 48 h, read-out: IZ
Procedure, shortened: as §4

First: NC1=NN=C(N)C1C(CC(=O)c1ccc(Cl)cc1)C(=O)c1ccc(Cl)cc1 (stereo unspecified)
Second: NC1=NN=C(N)C1C(CS(=O)(=O)c1ccc(Cl)cc1)S(=O)(=O)c1ccc(Cl)cc1 (stereo unspecified)
The zone of inhibition at 200 µg/disc of the first is lower: 33 mm for the first, 35 mm for the second.

System: Fusarium solani
Test: Antifungal activity against Fusarium solani NCIM 1330 after 48 hrs by microdilution susceptibility method
Format: functional
Settings: NCIM 1330, 48 h
Procedure, shortened: as §3

`NC1=NN=C(N)C1C(CC(=O)c1ccc(Cl)cc1)C(=O)c1ccc(Cl)cc1` (stereo unspecified) and `NC1=NN=C(N)C1C(CS(=O)(=O)c1ccc(Cl)cc1)S(=O)(=O)c1ccc(Cl)cc1` (stereo unspecified) are the same in MIC: 200 µg/mL (≈ 496 µM) for the first, 200 µg/mL (≈ 421 µM) for the second.

System: Bacillus subtilis
Test: Antibacterial activity against Bacillus subtilis NCIM 2063 at 100 ug/disk after 24 hrs by agar disk diffusion method
Format: functional
Settings: NCIM 2063, 24 h, read-out: IZ
Procedure, shortened: as §2

Going from `NC1=NN=C(N)C1C(CC(=O)c1ccc(Cl)cc1)C(=O)c1ccc(Cl)cc1` (stereo unspecified) to `NC1=NN=C(N)C1C(CS(=O)(=O)c1ccc(Cl)cc1)S(=O)(=O)c1ccc(Cl)cc1` (stereo unspecified), the zone of inhibition at 100 µg/disc rises from 28 mm to 35 mm.

System: Radical scavenging activity
Test: Antioxidant activity assessed as DPPH free radical scavenging activity at 100 uM after 20 mins
Format: functional
Settings: not given
Procedure, shortened: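 DPPH scavenging: compound solutions were added to DPPH in dioxane/ethanol and kept at ambient temperature for 20 min. Absorbance was read at 517 nm. The test–control difference was expressed as percent DPPH radical scavenging.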

Going from `NC1=NN=C(N)C1C(CC(=O)c1ccc(Cl)cc1)C(=O)c1ccc(Cl)cc1` (stereo unspecified) to `NC1=NN=C(N)C1C(CS(=O)(=O)c1ccc(Cl)cc1)S(=O)(=O)c1ccc(Cl)cc1` (stereo unspecified), the inhibition rises from 91.7% to 92.4%.

System: Bacillus subtilis
Test: Antibacterial activity against Bacillus subtilis NCIM 2063 at 200 ug/disk after 24 hrs by agar disk diffusion method
Format: functional
Settings: NCIM 2063, 24 h, read-out: IZ
Procedure, shortened: as §2

Going from `NC1=NN=C(N)C1C(CC(=O)c1ccc(Cl)cc1)C(=O)c1ccc(Cl)cc1` (stereo unspecified) to `NC1=NN=C(N)C1C(CS(=O)(=O)c1ccc(Cl)cc1)S(=O)(=O)c1ccc(Cl)cc1` (stereo unspecified), the zone of inhibition at 200 µg/disc rises from 32 mm to 37 mm.

System: Aspergillus niger
Test: Antifungal activity against Aspergillus niger NCIM 596 at 100 ug/disk after 48 hrs by agar disk diffusion method
Format: functional
Settings: NCIM 596, 48 h, read-out: IZ
Procedure, shortened: as §4

`NC1=NN=C(N)C1C(CC(=O)c1ccc(Cl)cc1)C(=O)c1ccc(Cl)cc1` (stereo unspecified) and `NC1=NN=C(N)C1C(CS(=O)(=O)c1ccc(Cl)cc1)S(=O)(=O)c1ccc(Cl)cc1` (stereo unspecified) are the same in zone of inhibition at 100 µg/disc: 32 mm for the first, 32 mm for the second.

System: Proteus vulgaris
Test: Antibacterial activity against Proteus vulgaris NCIM 2027 at 100 ug/disk after 24 hrs by agar disk diffusion method
Format: functional
Settings: NCIM 2027, 24 h, read-out: IZ
Procedure, shortened: as §2

Compared with `NC1=NN=C(N)C1C(CC(=O)c1ccc(Cl)cc1)C(=O)c1ccc(Cl)cc1` (stereo unspecified), `NC1=NN=C(N)C1C(CS(=O)(=O)c1ccc(Cl)cc1)S(=O)(=O)c1ccc(Cl)cc1` (stereo unspecified) is higher in zone of inhibition at 100 µg/disc: 25 mm for the first, 31 mm for the second.

System: Fusarium solani
Test: Antifungal activity against Fusarium solani NCIM 1330 at 200 ug/disk after 48 hrs by agar disk diffusion method
Format: functional
Settings: NCIM 1330, 48 h, read-out: IZ
Procedure, shortened: as §4

Going from `NC1=NN=C(N)C1C(CC(=O)c1ccc(Cl)cc1)C(=O)c1ccc(Cl)cc1` (stereo unspecified) to `NC1=NN=C(N)C1C(CS(=O)(=O)c1ccc(Cl)cc1)S(=O)(=O)c1ccc(Cl)cc1` (stereo unspecified), the zone of inhibition at 200 µg/disc rises from 37 mm to 39 mm.

System: Klebsiella pneumoniae
Test: Antibacterial activity against Klebsiella pneumoniae NCIM 2957 at 100 ug/disk after 24 hrs by agar disk diffusion method
Format: functional
Settings: NCIM 2957, 24 h, read-out: IZ
Procedure, shortened: as §2

Going from `NC1=NN=C(N)C1C(CC(=O)c1ccc(Cl)cc1)C(=O)c1ccc(Cl)cc1` (stereo unspecified) to `NC1=NN=C(N)C1C(CS(=O)(=O)c1ccc(Cl)cc1)S(=O)(=O)c1ccc(Cl)cc1` (stereo unspecified), the zone of inhibition at 100 µg/disc rises from 28 mm to 30 mm.

System: Staphylococcus aureus
Test: Antibacterial activity against Staphylococcus aureus NCIM 5021 after 24 hrs by microdilution susceptibility method
Format: functional
Settings: NCIM 5021, 24 h
Procedure, shortened: as §1

Going from `NC1=NN=C(N)C1C(CC(=O)c1ccc(Cl)cc1)C(=O)c1ccc(Cl)cc1` (stereo unspecified) to `NC1=NN=C(N)C1C(CS(=O)(=O)c1ccc(Cl)cc1)S(=O)(=O)c1ccc(Cl)cc1` (stereo unspecified), the MIC falls from 100 µg/mL (≈ 248 µM) to 25 µg/mL (≈ 52.6 µM) (4-fold).

System: Curvularia lunata
Test: Antifungal activity against Curvularia lunata NCIM 716 at 200 ug/disk after 48 hrs by agar disk diffusion method
Format: functional
Settings: NCIM 716, 48 h, read-out: IZ
Procedure, shortened: as §4

Going from `NC1=NN=C(N)C1C(CC(=O)c1ccc(Cl)cc1)C(=O)c1ccc(Cl)cc1` (stereo unspecified) to `NC1=NN=C(N)C1C(CS(=O)(=O)c1ccc(Cl)cc1)S(=O)(=O)c1ccc(Cl)cc1` (stereo unspecified), the zone of inhibition at 200 µg/disc rises from 36 mm to 38 mm.

System: Klebsiella pneumoniae
Test: Antibacterial activity against Klebsiella pneumoniae NCIM 2957 after 24 hrs by microdilution susceptibility method
Format: functional
Settings: NCIM 2957, 24 h
Procedure, shortened: as §1

First: NC1=NN=C(N)C1C(CC(=O)c1ccc(Cl)cc1)C(=O)c1ccc(Cl)cc1 (stereo unspecified)
Second: NC1=NN=C(N)C1C(CS(=O)(=O)c1ccc(Cl)cc1)S(=O)(=O)c1ccc(Cl)cc1 (stereo unspecified)
The MIC of the first is 2-fold higher: 100 µg/mL (≈ 248 µM) for the first, 50 µg/mL (≈ 105 µM) for the second.

System: Klebsiella pneumoniae
Test: Antibacterial activity against Klebsiella pneumoniae NCIM 2957 at 200 ug/disk after 24 hrs by agar disk diffusion method
Format: functional
Settings: NCIM 2957, 24 h, read-out: IZ
Procedure, shortened: as §2

First: NC1=NN=C(N)C1C(CC(=O)c1ccc(Cl)cc1)C(=O)c1ccc(Cl)cc1 (stereo unspecified)
Second: NC1=NN=C(N)C1C(CS(=O)(=O)c1ccc(Cl)cc1)S(=O)(=O)c1ccc(Cl)cc1 (stereo unspecified)
The zone of inhibition at 200 µg/disc of the first is lower: 30 mm for the first, 32 mm for the second.

System: Curvularia lunata
Test: Antifungal activity against Curvularia lunata NCIM 716 after 48 hrs by microdilution susceptibility method
Format: functional
Settings: NCIM 716, 48 h
Procedure, shortened: as §3

Going from `NC1=NN=C(N)C1C(CC(=O)c1ccc(Cl)cc1)C(=O)c1ccc(Cl)cc1` (stereo unspecified) to `NC1=NN=C(N)C1C(CS(=O)(=O)c1ccc(Cl)cc1)S(=O)(=O)c1ccc(Cl)cc1` (stereo unspecified), the MIC falls from 200 µg/mL (≈ 496 µM) to 100 µg/mL (≈ 210 µM) (2-fold).

System: Fusarium solani
Test: Antifungal activity against Fusarium solani NCIM 1330 at 100 ug/disk after 48 hrs by agar disk diffusion method
Format: functional
Settings: NCIM 1330, 48 h, read-out: IZ
Procedure, shortened: as §4

Compared with `NC1=NN=C(N)C1C(CC(=O)c1ccc(Cl)cc1)C(=O)c1ccc(Cl)cc1` (stereo unspecified), `NC1=NN=C(N)C1C(CS(=O)(=O)c1ccc(Cl)cc1)S(=O)(=O)c1ccc(Cl)cc1` (stereo unspecified) is higher in zone of inhibition at 100 µg/disc: 33 mm for the first, 35 mm for the second.

System: Bacillus subtilis
Test: Antibacterial activity against Bacillus subtilis NCIM 2063 after 24 hrs by microdilution susceptibility method
Format: functional
Settings: NCIM 2063, 24 h
Procedure, shortened: as §1

First: NC1=NN=C(N)C1C(CC(=O)c1ccc(Cl)cc1)C(=O)c1ccc(Cl)cc1 (stereo unspecified)
Second: NC1=NN=C(N)C1C(CS(=O)(=O)c1ccc(Cl)cc1)S(=O)(=O)c1ccc(Cl)cc1 (stereo unspecified)
The MIC of the first is 4-fold higher: 100 µg/mL (≈ 248 µM) for the first, 25 µg/mL (≈ 52.6 µM) for the second.

System: Staphylococcus aureus
Test: Antibacterial activity against Staphylococcus aureus NCIM 5021 at 100 ug/disk after 24 hrs by agar disk diffusion method
Format: functional
Settings: NCIM 5021, 24 h, read-out: IZ
Procedure, shortened: as §2

Going from `NC1=NN=C(N)C1C(CC(=O)c1ccc(Cl)cc1)C(=O)c1ccc(Cl)cc1` (stereo unspecified) to `NC1=NN=C(N)C1C(CS(=O)(=O)c1ccc(Cl)cc1)S(=O)(=O)c1ccc(Cl)cc1` (stereo unspecified), the zone of inhibition at 100 µg/disc rises from 31 mm to 34 mm.
